Test results taken from ChEMBL document CHEMBL1833817, “Synthesis and cytotoxicity of 8-cyano-3-substitutedalkyl-5-methyl-4-methylene-7-methoxy-3,4-dihydropyrido[4,3-d]pyrimidines” (Bioorg Med Chem Lett, 2011).

Legend:
Format in all cases: functional, cell-based
KB = experiment: Cytotoxicity against human KB cells after 3 days by MTT assay; details: 72 h
Outline: (§1)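 Exponential-phase cells seeded at 5 × 10⁴–1 × 10⁵ cells/mL in fresh medium, grown overnight, then treated with compounds dissolved in DMSO at selected concentrations for 3 days. MTT in PBS (10 mg/mL stock) added for 3 h. Formazan dissolved in DMSO and read at 540 nm, with PBS lacking MTT as blank. Inhibition rate taken from averaged OD; IC50 = concentration giving 50% growth inhibition. Coefficients of variation <10%.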

[1] = Cytotoxicity against human CNE2 cells after 3 days by MTT assay; details: CNE-2, 72 h; outline: as §1
MGC-803 = experiment: Cytotoxicity against human MGC803 cells after 3 days by MTT assay; details: MGC-803, 72 h; outline: as §1

Compound	IC50 (KB) [nM]	IC50 [1] [nM]	IC50 (MGC-803) [nM]
C=C1c2c(C)nc(OC)c(C#N)c2N=CN1Cc1ccccc1	> 50000		
C=C1c2c(C)nc(OC)c(C#N)c2N=CN1CCc1ccc(Cl)cc1	> 50000		
C=C1c2c(C)nc(OC)c(C#N)c2N=CN1Cc1ccc(OC)cc1	670	180	670
C=C1c2c(C)nc(OC)c(C#N)c2N=CN1CC	> 50000		
C=C1c2c(C)nc(OC)c(C#N)c2N=CN1CCC	> 50000		
C=C1c2c(C)nc(OC)c(C#N)c2N=CN1CCCCCC	> 50000		
C=C1c2c(C)nc(OC)c(C#N)c2N=CN1Cc1ccco1	> 50000		
C=C1c2c(C)nc(OC)c(C#N)c2N=CN1Cc1ccc(Cl)cc1	20000		
COc1nc(C)c2c(C)ncnc2c1C#N	> 50000		
C=C1c2c(C)nc(OC)c(C#N)c2N=CN1Cc1ccc(C)cc1	480	150	590
C=C1c2c(C)nc(OC)c(C#N)c2N=CN1Cc1cccc(C)c1	37000		
